From PubChem
SIAE primary: inhibitors of human sialic acid acetylesterase SIAE; AID 1053197; 370,000 compounds, 0.69% hits; SIAE FP-Rh probe binding, fluorescence polarization; Q9HAT2; inhibition, % at 9.66 µM;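 active = inhibition above a cutoff: mean of compounds within the control limits plus 3 SD of those, cut at about 17% in these data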
Target sequence (Q9HAT2 whole entry, looked up): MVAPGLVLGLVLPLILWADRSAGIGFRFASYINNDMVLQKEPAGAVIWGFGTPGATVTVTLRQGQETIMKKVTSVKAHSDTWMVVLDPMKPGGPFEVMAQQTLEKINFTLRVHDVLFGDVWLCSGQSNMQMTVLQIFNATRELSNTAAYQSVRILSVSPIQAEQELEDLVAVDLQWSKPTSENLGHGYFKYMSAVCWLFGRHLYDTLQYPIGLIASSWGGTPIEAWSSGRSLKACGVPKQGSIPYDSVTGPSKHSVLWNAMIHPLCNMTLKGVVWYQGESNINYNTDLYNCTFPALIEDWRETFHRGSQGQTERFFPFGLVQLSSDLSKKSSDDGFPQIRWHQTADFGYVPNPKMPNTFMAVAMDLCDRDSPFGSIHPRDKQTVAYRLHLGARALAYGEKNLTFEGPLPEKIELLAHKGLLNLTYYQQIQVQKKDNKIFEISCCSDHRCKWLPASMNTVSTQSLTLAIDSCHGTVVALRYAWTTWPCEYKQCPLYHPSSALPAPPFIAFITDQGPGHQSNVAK
DAGLB inhibitor: blocks human DAGLB lipase activity; HEK293T DAGLB membrane lysate, EnzChek fluorogenic substrate; 340,000 compounds, 0.059% hits; Q8NCG7; inhibition, % at 5.17 µM; in the data active = inhibition above about 34%
TCR-CD3 inh: human TCR-CD3 binding inhibition; inhibition, % at 9.4 µM; TAMRA-labeled TCR probe fluorescence, biochemical; 360,000 compounds, 0.37% hits; AID 651800; in the data active = inhibition above about 19%;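 note: recombinant mutant TCR 2C K166C tagged with TAMRA read by polarization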
mABHD4 FP: ABHD4 (mouse) inhibition, primary FP screen | AID 720543 | inhibition, % at 8.92 µM | 370,000 compounds, 0.54% hits | purified mABHD4, FP-Rh probe fluorescence polarization | Q8VD66;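 active = inhibition exceeding the mean over every tested compound plus 3 SD, cut at about 30% in these data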
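Assay system: mouse ABHD4 enzyme, wild type / Also added: fluorescent activity-based probe FP-Rh / Doses: single nominal dose of 8.92 µM, 0.89% DMSO final / Timing: 45 min compound pre-incubation plus 60 min probe step, 25 °C / Signal: FP readout, ex 525 nm / em 598 nm / Control set: S159A mutant/DMSO as 100%, compound-well median as 0%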
HTRA1 inh: blocks human HTRA1 serine peptidase; recombinant HTRA1, FP-rhodamine activity-based probe, fluorescence polarization; inhibition, % at 5.96 µM; 340,000 compounds, 0.5% hits; AID 504803; in the data active = inhibition above about 36%
HTRA1 conf: confirmation of human HTRA1 inhibitors; shares compounds with HTRA1 inh; recombinant HTRA1, FP-rhodamine activity-based probe, fluorescence polarization; inhibition, % at 5.96 µM; 1,600 compounds, 66% hits;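 active = mean inhibition over three repeats above a set limit taken from the earlier primary screen, cut at about 37% in these data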;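 note: inhibitors block probe binding so polarization drops and inhibition rises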
Large screens that a line does not name were inactive (follow-up assays come after a bar, where shown). In the library only some 1.6% were active in any assay of this set; here they are far more common.

Cc1cccc(NC(=O)Oc2ccc(Cl)c3cccnc23)c1	HTRA1 inh 54 | HTRA1 conf 41
CCCOc1ccc(N)cc1N	HTRA1 inh 56 | HTRA1 conf inactive
CCCC(=O)NC(c1ccc(Cl)cc1)c1ccc2cccnc2c1O (stereo not drawn)	HTRA1 inh 46.4 | HTRA1 conf 48.4
O=[N+]([O-])c1cc2c(cc1C=Nc1ccccc1)OCO2	HTRA1 inh 51 (no result: SIAE primary, TCR-CD3 inh, mABHD4 FP) | HTRA1 conf inactive
CC(C)(C)C(=O)c1c(N)[nH]c(C(=O)c2ccccc2)c1-c1ccc([N+](=O)[O-])cc1	none (no result: DAGLB inhibitor, HTRA1 inh)
O=C1CCC2CN3CCc4c([nH]c5ccccc45)C3CC2C1 (stereo not drawn)	none
CCN1CCc2c(OCC(=O)N3CCC(C)CC3)cccc2C1=O	none
COc1ccc([C@H]2OC(=O)C[C@H]2C(=O)N2CCN(c3ccccc3Cl)CC2)cc1OC	none (no result: DAGLB inhibitor, TCR-CD3 inh, HTRA1 inh)
CCC(=O)NC(c1ccc(C)cc1)c1cc(Cl)c2cccnc2c1O (stereo not drawn)	HTRA1 inh 62 (no result: SIAE primary, TCR-CD3 inh, mABHD4 FP) | HTRA1 conf 76
CN1CCN(C(c2ccc(Br)cc2)c2cc(Cl)c3cccnc3c2O)CC1 (stereo not drawn)	HTRA1 inh 51.7 | HTRA1 conf 70.2
O=C(NC(=S)Nc1ccc(S(=O)(=O)Nc2nccs2)cc1)C1CC1	none
CCOc1ccc(C(Nc2cccnc2)c2cc(Cl)c3cccnc3c2O)cc1 (stereo not drawn)	HTRA1 inh 43 | HTRA1 conf 42
Cc1ccc2nc(-c3ccccn3)[nH]c2c1	HTRA1 inh 42 | HTRA1 conf inactive
CCOC(=O)C(C)/C(C)=N/NC(=O)c1cc2ccccc2cc1O (stereo not drawn)	HTRA1 inh 43 | HTRA1 conf inactive
CC(/C=C1\SC(=S)N(CCC(=O)Nc2ccc(O)cc2)C1=O)=C\c1ccccc1	none
O=C(NC(=S)NNC(=O)c1cc2ccccc2cc1O)c1ccco1	HTRA1 inh 45 | HTRA1 conf inactive
COc1ccccc1/C=C1\SC(=O)N(CCC(=O)NNC(=O)c2ccccc2Cl)C1=O	none
COc1ccc(-c2cccc3[nH]c4c(c23)CCN2C(=O)[C@H]3[C@H](C)ON(C)[C@H]3C[C@@H]42)cc1	none (no result: DAGLB inhibitor, HTRA1 inh)
Cc1ccc2c(Cl)cc(Cl)c(O)c2n1	HTRA1 inh 39.8 | HTRA1 conf 46.9
NC(=O)/C(=N\OC(=O)c1ccco1)c1nc(-c2ccc(Br)cc2)cs1	HTRA1 inh 67 | HTRA1 conf 47
COc1cc(N=Cc2c(CO)cnc(C)c2O)cc(OC)c1OC	none
CN(CCCOC(=O)c1cc2ccccc2o1)C1CN(Cc2cn(Cc3ccccc3Cl)nn2)S(=O)(=O)C1 (stereo not drawn)	none (no result: DAGLB inhibitor, TCR-CD3 inh, HTRA1 inh)
O=CNc1cc(-c2ccccc2)cn2c(-c3ccc(F)c(Cl)c3)cnc12	none (no result: DAGLB inhibitor, HTRA1 inh)
O=C1CCNc2cc3ccccc3cc21	HTRA1 inh 40.8 (no result: SIAE primary, TCR-CD3 inh, mABHD4 FP) | HTRA1 conf inactive
O=C1CC(c2ccco2)=Nc2ccccc2N1	none
COc1ccc2[nH]c(O)c(N=NC(=O)c3ccc(NS(=O)(=O)c4cccs4)cc3)c2c1	HTRA1 inh 45.2 | HTRA1 conf inactive
CCCN(C(=O)c1cc(-c2ccco2)nc2ccccc12)c1c(N)n(Cc2ccccc2)c(=O)[nH]c1=O	none
CCC(=O)NC(C)c1cc(Cl)c2cccnc2c1O (stereo not drawn)	HTRA1 inh 48 | HTRA1 conf 82
O=C(O)/C=C\C(=O)Nc1ccccc1C(=O)N1CCN(c2ccc(Cl)cc2)CC1	none
CCOCCCNC(=O)CN1C(=O)CSc2ccc(S(=O)(=O)N3CCOCC3)cc21	none
CCN=c1scc(-c2ccco2)n1/N=C/c1ccc(O)cc1	none
O=C(c1ccc(-c2cc(O)c3ncccc3c2)cc1)N1CCNCC1	HTRA1 inh 63 | HTRA1 conf 50
COc1ccc(C(NC(C)=O)c2cc(Cl)c3cccnc3c2O)cc1OC (stereo not drawn)	HTRA1 inh 42.1 | HTRA1 conf 56.0
COc1ccc(-c2ccc3c(n2)CCCN3S(=O)(=O)c2ccc(C#N)cc2)cc1	none (no result: DAGLB inhibitor, HTRA1 inh)
Oc1c(Cl)cc(Cl)c2cccnc12	SIAE primary 22.6, HTRA1 inh 48.2 | HTRA1 conf 56.0
Cc1ccc2nc(-c3cc(N)cc(N)c3)oc2c1	HTRA1 inh 36.8 | HTRA1 conf inactive
